According to ChEMBL document CHEMBL5316278, “Chemical Blockage of the Mitochondrial Rhomboid Protease PARL by Novel Ketoamide Inhibitors Reveals Its Role in PINK1/Parkin-Dependent Mitophagy” (J Med Chem, 2023):
Active and inactive are the calls of the source. No cut-off for these calls is given here. *1 amine or outer side, *2 acyl side, *3 side chain or, on linkers, in order; H or OH if unused. Where a SMILES comes first, the peptide text is derived from it. [ ]: non-standard residue; d: D form. The star is where a group is joined. NH(4-phenylbutyl) = c1ccc(CCCCN*)cc1; X1 = C[C@H](N[*:1])C(=O)C(=O)[*:2]

What was measured:
[1] = target: T1, Presenilin-associated rhomboid-like protein, mitochondrial (Homo sapiens) (UniProt Q9H300); assay: Inhibition of human PARL expressed in human T-REx-293 cells overexpressing PINK1 transfected with mito-mCherry and Parkin-mEGFP assessed as Parkin recruitment in mitochondria at 5 uM incubated for 3 hrs by fluorescence based microscopic analysis
T1 sequence (whole entry): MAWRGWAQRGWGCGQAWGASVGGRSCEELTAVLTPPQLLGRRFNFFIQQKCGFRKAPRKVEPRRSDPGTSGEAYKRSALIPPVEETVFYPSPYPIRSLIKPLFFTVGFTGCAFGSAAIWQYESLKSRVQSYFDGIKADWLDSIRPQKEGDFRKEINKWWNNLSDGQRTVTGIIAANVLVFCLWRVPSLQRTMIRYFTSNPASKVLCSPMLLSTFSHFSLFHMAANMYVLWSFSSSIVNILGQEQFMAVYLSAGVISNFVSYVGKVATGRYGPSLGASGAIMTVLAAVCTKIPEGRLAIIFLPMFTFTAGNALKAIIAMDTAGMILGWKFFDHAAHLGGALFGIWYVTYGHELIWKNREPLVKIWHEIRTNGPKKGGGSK
How it was run: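 PINK1-induced HEK293 T-REx cells on poly-L-lysine slides were co-transfected with mito-mCherry and Parkin-mEGFP using PEI. Nuclei were stained with Hoechst (1 μg/mL) before treatment, and cells were treated for 3 h alongside DMSO, CCCP and Antimycin A. Parkin colocalisation with mitochondria was judged by fluorescence microscopy and line-scan pixel intensity plots.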

[2] = target: T1, Presenilin-associated rhomboid-like protein, mitochondrial (Homo sapiens); assay: Inhibition of human PARL expressed in human T-REx-293 cells overexpressing PINK1 transfected with HA-Parkin-IRES-GFP assessed as increase in Parkin level in mitochondrial fraction at 5 uM incubated for 22 hrs by immunoblot analysis; type: mitochondria
How it was run: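 PINK1-induced HEK293 T-REx cells were transiently transfected with HA-Parkin-IRES-GFP (100 ng per 6-well, linear PEI). They were treated for 22 h, with DMSO, CCCP (10 μM, 3 h) and Antimycin A (30 μM, 3 h) as comparators. Cells were fractionated into cytosolic and mitochondrial fractions and immunoblotted (AIF, β-actin controls); n = 3, unpaired t-test.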

[3] = target: T1, Presenilin-associated rhomboid-like protein, mitochondrial (Homo sapiens); assay: Inhibition of human PARL expressed in human HEK293T cells assessed as stabilization of 66 kDa PINK1 at 5 uM incubated for 8 hrs by immunoblot analysis; type: cell-based
How it was run: (§1)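 Parental HEK293T cells (endogenous PINK1) were treated for 8 h, with DMSO or CCCP as comparators. Mitochondrial membranes were enriched by hypotonic needle lysis, 100,000 × g pelleting and 100 mM Na2CO3 extraction through a sucrose cushion. PINK1 was then read by immunoblot, with VDAC as fractionation control; n = 3, means ± SEM.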

[4] = target: T1, Presenilin-associated rhomboid-like protein, mitochondrial (Homo sapiens); assay: Inhibition of human PARL expressed in human HEK293T cells assessed as stabilization of 62 kDa PINK1 at 5 uM incubated for 8 hrs by immunoblot analysis; type: cell-based; how it was run: as §1
[5] = target: T1, Presenilin-associated rhomboid-like protein, mitochondrial (Homo sapiens); assay: Inhibition of human PARL expressed in human Flp-In-T-REx-293 cells overexpressing PINK1 with OMA1 knockdown assessed as stabilization of 53 kDa PINK1 at 10 uM incubated for 8 hrs by immunoblot analysis; type: cell-based
How it was run: (§2)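 PINK1-inducible HEK293 T-REx cells were transfected with 20 nM siRNA using RNAiMAX and analysed five days later. PINK1 was induced with doxycycline. Cells were treated for 8 h with 10 μM or DMSO. Read-out was immunoblot, with β-actin as loading control.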

[6] = test system: HEK-293T; assay: Disruption of mitochondrial membrane potential in human HEK293T cells at 5 uM incubated for 3 hrs by JC-1 staining method; type: functional, cell-based
[7] = target: T1, Presenilin-associated rhomboid-like protein, mitochondrial (Homo sapiens); assay: Inhibition of human PARL expressed in human Flp-In-T-REx-293 cells overexpressing PINK1 assessed as stabilization of 66 kDa PINK1 at 0.1 to 30 uM incubated for 8 hrs by immunoblot analysis; type: cell-based; details: dose 0.1-30 µM
How it was run: (§3)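 HEK293 T-REx cells with inducible PINK1 were grown in DMEM with 10% FBS, GlutaMAX, pyruvate, hygromycin and blasticidin. PINK1 was induced with 0.3 μg/mL doxycycline for 24 h. Cells were treated for 8 h, with DMSO and CCCP (10 μM, 3 h) as comparators. Cleaved PINK1 forms were resolved by immunoblot of whole-cell samples.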

[8] = target: T1, Presenilin-associated rhomboid-like protein, mitochondrial (Homo sapiens); assay: Inhibition of human PARL expressed in human Flp-In-T-REx-293 cells overexpressing PINK1 assessed as stabilization of 62 kDa PINK1 at 0.1 to 30 uM incubated for 8 hrs by immunoblot analysis; type: cell-based; details: dose 0.1-30 µM; how it was run: as §3
[9] = target: T1, Presenilin-associated rhomboid-like protein, mitochondrial (Homo sapiens); assay: Inhibition of human PARL expressed in human Flp-In-T-REx-293 cells overexpressing PINK1 assessed as stabilization of 53 kDa PINK1 at 0.1 to 30 uM incubated for 8 hrs by immunoblot analysis; type: cell-based; details: dose 0.1-30 µM; how it was run: as §3
[10] = target: T1, Presenilin-associated rhomboid-like protein, mitochondrial (Homo sapiens); assay: Inhibition of human PARL expressed in human Flp-In-T-REx-293 cells overexpressing PINK1 with OMA1 knockdown assessed as stabilization of 62 kDa PINK1 at 10 uM incubated for 8 hrs by immunoblot analysis; type: cell-based; how it was run: as §2
[11] = target: T1, Presenilin-associated rhomboid-like protein, mitochondrial (Homo sapiens); assay: Inhibition of human PARL expressed in human Flp-In-T-REx-293 cells overexpressing PINK1 assessed as stabilization of 62 kDa PINK1 by measuring its inner mitochondrial level at 5 uM incubated for 3 hrs followed by proteinase K treatment by immunoblot analysis; type: cell-based
How it was run: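 PINK1 was induced in HEK293 T-REx cells by doxycycline and treated for 3 h, with DMSO and CCCP as comparators. Mitochondria were isolated at 4 °C in EGTA-free isolation buffer and exposed to proteinase K for 1 h, then PMSF (2.5 mM, 15 min). PINK1 forms were read by immunoblot, with AIF and VDAC as fractionation controls.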

[12] = target: T1, Presenilin-associated rhomboid-like protein, mitochondrial (Homo sapiens); assay: Inhibition of human PARL expressed in human Flp-In-T-REx-293 cells overexpressing PINK1 assessed as stabilization of 66 kDa PINK1 at outer mitochondrial membrane at 5 uM incubated for 6 hrs followed by proteinase K treatment by immunoblot analysis; type: cell-based
How it was run: (§4)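 PINK1 was induced in HEK293 T-REx cells (doxycycline 0.3 μg/mL, 24 h), then treated for 6 h. Cells were lysed directly, or mitochondria were isolated by needle lysis and 10,000 × g centrifugation and digested with proteinase K for 30 min, then 2.5 mM PMSF for 15 min. Read-out was immunoblot, with AIF as fractionation control.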

[13] = target: T1, Presenilin-associated rhomboid-like protein, mitochondrial (Homo sapiens); assay: Inhibition of human PARL expressed in human Flp-In-T-REx-293 cells overexpressing PINK1 assessed as stabilization of 53 kDa PINK1 at outer mitochondrial membrane at 5 uM incubated for 6 hrs followed by proteinase K treatment by immunoblot analysis; type: cell-based; how it was run: as §4

For `CCCCCC[C@H]1C(=O)O[C@H](C)[C@H](NC(=O)c2cccc(NC=O)c2O)C(=O)O[C@@H](C)[C@@H]1OC(=O)CC(C)C`, the inhibition [1] was “inactive” and the inhibition [2] was “Active”.

In the case of `CC(=O)N[C@@H](C)C(=O)N[C@H](C(=O)N[C@@H](Cc1ccccc1)C(=O)N[C@@H](CC(C)C)C(=O)N[C@@H](C)C(=O)C(=O)NCCCCc1ccccc1)C(C)C` (Ac-AVFL[X1]-{NH(4-phenylbutyl)}), the inhibition [3] is reported as “Active”, the inhibition [4] is reported as “Active” and the inhibition [1] is reported as “Active”. The inhibition [5] was “Active”, the Activity [6] was “inactive” and the inhibition [7] was “Dose-Dependent Effect”. For the same compound, the inhibition [8] was “Dose-Dependent Effect”, the inhibition [9] was “Dose-Dependent Effect” and the inhibition [10] was “Active”. For the same compound, the inhibition [11] was “Active”, the inhibition [12] was “inactive” and the inhibition [13] was “inactive”. The inhibition [2] was “Active”.

In the case of `N#CC(C#N)=NNc1cccc(Cl)c1`, the Activity [6] is reported as “Active”, the inhibition [11] is reported as “inactive” and the inhibition [2] is reported as “Active”.
